# Measurements as given in ChEMBL document CHEMBL4513216, “Probing the Open Global Health Chemical Diversity Library for Multistage-Active Starting Points for Next-Generation Antimalarials” (ACS Infect Dis, 2020).
# Assay: Toxicity liver stage against HepG2, at 10uM
# Assay type: cell-based
# Design: test concentration 10 uM, cell line HepG2-A16-CD81EGFP
# Conditions: human, HepG2-A16-CD81EGFP cells; read-out: INHIBITION
# In short: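 Uninfected HepG2-A16-CD81EGFP cells, 3 × 10^3 per well, 1536-well, plated on prespotted compound at 10 μM final, parasite-free screening media added to match infected plates; puromycin 10 μM positive, DMSO 0.5% negative; run in parallel with 48 h PbLuc assay at 37 °C, 5% CO2; viability by CellTiter-Glo luminescence, normalized to controls.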
row,SMILES,cytotoxicity at 10 µM
1,O=C1NCCCCC1Sc1ccc(F)cc1F (stereo unspecified),-8.01%
2,F[C@@H]1CN(CC2CC2)C[C@@H]1OCc1nc2ccccc2o1,1.97%
3,COc1ccc(C(=O)NC[C@H]2COCc3nc4cc(C)ccc4n32)cc1,2.52%
4,O=C(NC[C@H]1OC[C@@H](NC2CCC(F)(F)CC2)[C@@H]1O)c1cccs1,-7.34%
5,COCc1cn(C[C@H]2C[C@@H]3CCN2C[C@@H]3C(=O)N2CCOCC2)nn1,4.45%
6,CCn1nnc(NCc2ccccc2OCc2ccc(Cl)cc2)n1,-0.139%
7,O=C(Cn1cnc(-c2cccs2)cc1=O)Nc1cccnc1,-3.69%
8,Cc1cccc(OC2CCN(S(=O)(=O)Cc3cccc(F)c3)CC2)n1,-7.79%
9,COC1(CNS(=O)(=O)c2ccccc2Cl)CCSC1 (stereo unspecified),-7.48%
10,Cc1nc(N(C)C)nc(C)c1NC(=O)c1ccco1,1.14%
11,O=C(NCCCO)C1CC(=O)N(c2n[nH]c3cccc(F)c23)C1 (stereo unspecified),-1.07%
12,CCS(=O)(=O)N1Cc2nccn2CC(Cn2nc(C)nc2C)C1 (stereo unspecified),-2.34%
13,O=C(CCc1ccccc1)N1CCn2cc(Cn3cncn3)nc2C1,-0.881%
14,CC1CCCCN1C(=O)c1ccn(COc2ccc(F)cc2)n1 (stereo unspecified),4.7%
15,CC(C)(C)NC(=O)N1CCN(Cc2cccnc2)CC1,10.3%
16,c1ccc2c(N3CCSCC3)cnnc2c1,-4.02%
17,CCN1CCN(C(=O)COCc2nc(-c3ccncc3)no2)CC1,-8.72%
18,CCCC(=O)NCCc1nc2cc(-c3ccc(OC)cc3)ncn2n1,5.26%
19,CCOCC(=O)N1C[C@@H](O)[C@H](N2CCN(c3ccccc3)CC2)C1,7.43%

row,SMILES,cytotoxicity at 10 µM
1,CCc1cc(O)n2nc(C3CCN(C(=O)c4ccccn4)CC3)cc2n1,2.29%
2,Cc1c[nH]nc1C1CN(Cc2cnn(-c3ccccc3C(=O)O)c2)C1,3.32%
3,COCCN1CCCC(C)(c2cc(O)[nH]n2)C1 (stereo unspecified),10.8%
4,Cc1nccc(C2CN(S(=O)(=O)N(C)C)C2)n1,-5.44%
5,CNc1cc(C)nc(C2COCCN2CCc2ccccc2)n1 (stereo unspecified),2.52%
6,CNc1ncc(C(=O)N2CCOC(C(=O)NC3CCCC3)C2)cn1 (stereo unspecified),12.2%
7,Cc1ccc(N(C)[C@@H]2CC[C@@H]3CN(C(=O)Cc4cccs4)C[C@@H]32)nn1,-13.5%
8,CCCn1cc(C(=O)N2CCCC2(C)c2nc(C)cc(C)n2)cn1 (stereo unspecified),4.28%
9,c1cc(N2CCCC2c2cnccn2)ncn1 (stereo unspecified),-22.4%
10,O=c1c2sccc2nc2n1CCN(Cc1cccs1)CC2,4.27%
11,Cc1nccn1-c1ccc(NS(=O)(=O)c2cnn(C(C)C)c2)cn1,-5.05%
12,O=C(c1ccncc1)N1CCCN(Cc2nnc(C3CC3)o2)CC1,1.91%
13,CCC1CCCCCN1C(=O)c1coc(S(=O)(=O)N(C)C)c1 (stereo unspecified),1.66%
14,Cc1ccc(C2CN(CCCC#N)CCO2)c(C)c1 (stereo unspecified),-2.16%
15,CC(C)(C)c1nnc(NCC(=O)N2CCc3sccc3C2)s1,5.62%
16,COCC(O)CN1CCC(NC(=O)c2cscc2C)CC1 (stereo unspecified),-4.51%
17,COCCN(C(=O)c1ccc(OC)cc1)c1ccc(C#N)cc1,7.81%
18,Cc1ccc(N2CCCN(C(=O)c3cc(CC(C)C)n[nH]3)CC2)nn1,-14.6%
19,COCCC(=O)NCC(O)c1c(F)cccc1F (stereo unspecified),-2.38%

row,SMILES,cytotoxicity at 10 µM
1,Cc1cc(OCC(=O)NCc2ccc(F)cc2)nnc1C,-9.27%
2,O=C(OCc1cccs1)c1cccc(C(=O)N2CCCC2)n1,-1.11%
3,O=C(O)c1csc(S(=O)(=O)N2CCN(Cc3c(F)cccc3Cl)CC2)c1,-2.56%
4,COC(=O)c1oc(CNC(C)(C)CO)cc1C,10.5%
5,Cc1ccc(N(CCC#N)C(=O)CN2CCCC2c2cccs2)cc1 (stereo unspecified),-3.75%
6,CCc1ccc(CNC(=O)CCNS(=O)(=O)c2cn(C)c(C)n2)s1,6.13%
7,CNC(=O)CN1CCN(C(=O)Nc2ccc(C)s2)CC1,-13.3%
8,Cc1noc(C)c1CC(=O)N1CCCC(c2noc(C(C)C)n2)C1 (stereo unspecified),1.48%
9,CCn1nc(C)c(CNC(=O)NCC(C)(O)c2ccco2)c1C (stereo unspecified),-10.8%
10,COC(=O)c1ccc(Cl)c(NS(=O)(=O)c2cn(C)cn2)c1,11.9%
11,Cc1nn(C)c(Cl)c1C1CCCN1CC(=O)N1CCCCC1 (stereo unspecified),0.347%
12,Cc1cc(CN2CCN(C(=O)C(C(C)C)n3cncn3)CC2)no1 (stereo unspecified),-9.88%
13,CC(C)c1nc(CN2CCN(C(=O)CC3CCCCC3)CC2)no1,-0.95%
14,Cc1csc(NC(=O)c2cccnc2N2CCOCC2)n1,-4.75%
15,CCN(CC)C(=O)CCNC(=O)c1ccccc1N1CCOCC1,-0.768%
16,Cc1cccc(CNCCOc2ccc(S(C)(=O)=O)cc2)c1,-0.302%
17,CS(=O)(=O)NCC1CCCN(C(=O)c2ccc3c(c2)CCCC3)C1 (stereo unspecified),-3.54%
18,Cn1c(=O)oc2ccc(NC(=O)N3CCc4ccccc4C3)cc21,-5.66%
